Measured values published in publication PMC5903019 (International Journal of Pharmaceutical Investigation, 2017).
≈ marks a conversion by molar mass, not a printed value. Read-outs that look alike come from different tables or passages of the source.

Columns and labels:
[1] = Saturation solubility of EAPB0503 in solvents by HPLC; assay type: physicochemical; conditions: for solubility: thermodynamic from solid
Outline: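 Solvents, including purified water, were saturated with solid test compound and centrifuged at 5000 g for 5 min. The supernatant was quantified by HPLC on a C8 column using acetonitrile/2 mM ammonium formate pH 3 at 0.6 mL/min with a 12 min run. The column was held at 20°C and detection was by UV. Calibration used DMSO standards from 50–1000 μg/mL.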

A375 cell line = conditions: cited from earlier work
[2] = rats, i.p.; cited from earlier work
[3] = Thermogravimetric analysis; assay type: physicochemical
Outline: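 Thermogravimetric analysis of a 5.0 ± 0.5 mg sample in a ceramic pan under nitrogen at 2 bars. The sample was heated from 20°C to 350°C at 10°C/min to obtain the degradation temperature.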

[4] = Solubility screening of EAPB0503 in oils; assay type: physicochemical
Outline: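 5 mg of test compound was added to 1 g of pharmaceutical-grade oil ([…], castor, olive, soybean or sesame). Samples were magnetically stirred for 24 h at 20°C and then checked for complete solubilization.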

tubulin polymerization = conditions: cited from earlier work
[5] = cited from earlier work
[6] = cited from earlier work; remark: listed apart in the source

Compound: CNc1nc2ccccc2n2c(-c3cccc(OC)c3)cnc12 [EAPB0503, 1-[3-methoxyphenyl]-N-methylimidazo [1,2-a] quinoxalin-4-amine]
- Maximum concentration (solubility) ([1]; Purified water): <0.1 mg/mL
- solubility ([1]; dimethyl sulfoxide, organic solvent or mixture): 16.6 mg/mL (≈ 54.5 mM)
- solubility ([1]; dimethylacetamide, organic solvent or mixture): 24.8 mg/mL (≈ 81.5 mM)
- solubility ([1]; phosphate buffered saline, aqueous buffer): < 0.1 mg/mL
- solubility ([1]; purified water, water): < 0.1 mg/mL
- IC50 (A375 cell line; A375 cell line growth): 200 nM
- Fold increase activity compared to EAPB0203 (A375 cell line; in vitro activity, human melanoma cell lines): 9
- Bioavailability after intraperitoneal administration [2]: 35%
- Degradation temperature (TGA) [3]: 347 °C
- Degradation temperature onset (TGA) ([3]; onset): 210 °C
- Solubility in Labrafac WL 139 ([4]; Labrafac WL 139): higher than 12 mg/g
- solubility at 24 h ([4]; Labrafac WL 1349 (semi-synthetic oil), oil or lipid, thermodynamic from solid): 12 mg/mL (≈ 39.4 mM)
- Concentration obtainable in vegetable oils ([4]; castor, olive, soybean and sesame oils): ≤ 1000 µg/mL
- Solubilization in vegetable oils ([4]; castor, olive, soybean and sesame oils, 5 mg/mL, room temperature): not complete
- Inhibition of the tubulin polymerization (tubulin polymerization): potent inhibition

Compound: CC(=O)O[C@@]12CO[C@@H]1C[C@H](O)[C@@]1(C)C(=O)[C@H](O)C3=C(C)[C@@H](OC(=O)[C@H](O)[C@@H](NC(=O)OC(C)(C)C)c4ccccc4)C[C@@](O)([C@@H](OC(=O)c4ccccc4)[C@H]21)C3(C)C [docetaxel]
- Drug loading in LNC ([5]; encapsulated in LNC): 2 mg/mL

Compound: COc1cc([C@@H]2c3cc4c(cc3[C@@H](O[C@@H]3O[C@@H]5CO[C@@H](C)O[C@H]5[C@H](O)[C@H]3O)[C@H]3COC(=O)[C@H]23)OCO4)cc(OC)c1O [etoposide]
- Water solubility [6]: 0.978 mg/mL
- Drug efficiency (encapsulation) in LNC ([5]; formulated in LNC): 56.7 ± 21.3%
- Drug loading in LNC ([5]; formulated in LNC): 6.5 ± 3.0 mg/g

Compound: CC(=O)O[C@H]1C(=O)[C@@]2(C)[C@H]([C@H](OC(=O)c3ccccc3)[C@]3(O)C[C@H](OC(=O)[C@H](O)[C@@H](NC(=O)c4ccccc4)c4ccccc4)C(C)=C1C3(C)C)[C@]1(OC(C)=O)CO[C@@H]1C[C@@H]2O [paclitaxel]
- Drug loading in LNC ([5]; encapsulated in LNC): 4 mg/mL
